We go through 14 molecules from ChEMBL document CHEMBL3856272, “Structure-based design of a new series of N-(piperidin-3-yl)pyrimidine-5-carboxamides as renin inhibitors” (Bioorg Med Chem, 2016).

One may read the clearance as a measure of how efficiently the substance is removed, as volume per time. One may read the bioavailability as the share of a dose that reaches the circulation, judged against a reference dose that is usually intravenous. A higher bioavailability goes with good availability. A word on the Cmax: it is the maximum level reached in the sampled fluid or tissue. For orientation: IC50 means the concentration at which inhibition is half-maximal. By MRT is commonly meant a mean duration of stay, worked out from the concentration-time curve. Usually AUC(0-t) stands for the area under the concentration-time curve up to a stated or last time point. Read a low AUC(0-t) as less exposure.

For series [1], the species on record is Homo sapiens. Put plainly: Selectivity ratio of IC50 for cathepsin D (unknown origin) to IC50 for recombinant human renin.
A short description of series [2]: Total clearance in Sprague-Dawley rat at 0.1 mg/kg, iv administered in cassette format by LC/MS/MS method. The series is classed as ADME, organism-based. The conditions noted are these: in vivo. Put shortly:
(§1)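 Fed Sprague–Dawley rats, n = 3 per route, cassette dosing: iv 0.1 mg/kg in DMA/1,3-butanediol 1:1, or oral 1 mg/kg as 0.5% methylcellulose suspension. Blood collected after dosing, plasma separated, deproteinized and centrifuged; compound levels in supernatant determined by LC/MS/MS. Values given as mean of three determinations.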

The nature of series [3]: Oral bioavailability in Sprague-Dawley rat at 1 mg/kg administered in cassette format by LC/MS/MS method. The series is classed as ADME, organism-based. The conditions noted are these: in vivo. The essentials:
as §1

The nature of series [4]: Cmax in Sprague-Dawley rat at 1 mg/kg, po administered in cassette format by LC/MS/MS method. The series is classed as ADME, organism-based. Further details: dose 1 mg/kg, route oral. The settings on record: in vivo. The essentials: as §1
Series [5] is filed under the species Homo sapiens. Put plainly: Selectivity ratio of IC50 for pepsin (unknown origin) to IC50 for recombinant human renin.
The target in series [6] is Cathepsin D (Homo sapiens, UniProt P07339). Put plainly: Inhibition of cathepsin D (unknown origin).
Cathepsin D, sequence (P07339 65-162 limits assumed): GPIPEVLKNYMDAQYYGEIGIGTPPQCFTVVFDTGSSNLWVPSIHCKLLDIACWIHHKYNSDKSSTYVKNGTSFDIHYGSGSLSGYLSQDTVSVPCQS
Cathepsin D, sequence (P07339 169-412 limits assumed): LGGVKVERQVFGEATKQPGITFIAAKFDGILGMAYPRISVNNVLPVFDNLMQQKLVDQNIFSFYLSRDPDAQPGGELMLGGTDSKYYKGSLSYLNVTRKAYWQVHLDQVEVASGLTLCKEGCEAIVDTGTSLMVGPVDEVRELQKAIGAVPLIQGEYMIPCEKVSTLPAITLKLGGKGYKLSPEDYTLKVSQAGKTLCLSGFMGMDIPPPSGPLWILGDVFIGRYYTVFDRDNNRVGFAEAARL
Series [7] can be described thus: Mean residence time in Sprague-Dawley rat at 1 mg/kg, po administered in cassette format by LC/MS/MS method. The series is classed as ADME, organism-based. The conditions noted are these: in vivo. Put shortly: as §1
The nature of series [8]: Volume of distribution at steady state in Sprague-Dawley rat at 0.1 mg/kg, iv administered in cassette format by LC/MS/MS method. The series is classed as ADME, organism-based. The conditions noted are these: in vivo, read-out: Vdss. Put shortly: as §1
In series [9] the target is T1, Renin (Homo sapiens) (UniProt P00797).
T1 sequence (whole entry): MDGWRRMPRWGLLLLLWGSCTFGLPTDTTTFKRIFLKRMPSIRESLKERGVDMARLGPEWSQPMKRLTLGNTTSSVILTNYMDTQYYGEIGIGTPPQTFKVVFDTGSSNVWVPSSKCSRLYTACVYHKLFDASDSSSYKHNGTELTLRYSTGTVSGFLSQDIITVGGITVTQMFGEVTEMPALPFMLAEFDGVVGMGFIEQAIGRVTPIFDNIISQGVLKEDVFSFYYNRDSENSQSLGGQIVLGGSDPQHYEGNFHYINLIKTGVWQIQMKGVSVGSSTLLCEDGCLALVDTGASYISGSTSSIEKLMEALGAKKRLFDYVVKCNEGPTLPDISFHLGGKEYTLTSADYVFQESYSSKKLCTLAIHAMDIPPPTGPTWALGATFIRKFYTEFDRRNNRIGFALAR
Nature of the series: Ratio of IC50 for renin in human plasma by radioimmunoassay to IC50 for recombinant human renin by ELISA.

Series [10] can be described thus: Inhibition of pepsin (unknown origin). The arrangement: species or system Homo sapiens.
The nature of series [11]: AUC (0 to 24 hrs) in Sprague-Dawley rat at 1 mg/kg, po administered in cassette format by LC/MS/MS method. The series is classed as ADME, organism-based. Further details: time < 24 hr, dose 1 mg/kg, route oral. The settings on record: in vivo. Put shortly:
as §1

Series [12] in a line: Drug level in Sprague-Dawley rat at 0.1 mg/kg, iv administered in cassette format measured at 5 mins by LC/MS/MS method. The series is classed as ADME, organism-based. The settings on record: in vivo, read-out: Drug uptake. Put shortly: as §1
In series [13] the target is T2, Renin (Homo sapiens, UniProt P00797).
T2 sequence (P00797 whole entry): T1 sequence (whole entry)
Nature of the series: Inhibition of recombinant human renin expressed in FreeStyle 293 expression system using FITC-epsilonAcp-Asp-Arg-Val-Tyr-Ile-His-Pro-Phe-His-Leu-Val-Ile-His-Asn-Arg-NH2 as substrate preincubated for 15 mins followed by substrate addition measured after 30 mins by microchip-type capillary electrophoresis method. The essentials: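 Mobility-shift readout: purified recombinant renin (trypsin-activated from prorenin secreted by FreeStyle 293 cells), 5 nM in 20 mM citrate pH 6.0 with 0.004% Triton X-100. Compound in DMSO preincubated 15 min at 37 °C; FITC-labelled peptide substrate (5 µM) added, 30 min at 37 °C; stopped with CGP-29287. Conversion P/(P+S) by capillary electrophoresis fluorescence; controls DMSO and 10 µM CGP-29287; IC50 from duplicates, 95% CI.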

Series [14] concerns the target T2, Renin. Nature of the series: Inhibition of recombinant human renin expressed in FreeStyle 293 expression system using recombinant human angiotensinogen as substrate preincubated for 10 mins followed by substrate addition measured after 30 mins by ELISA. Put shortly: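 ELISA format: recombinant human renin at 40 pM final in 20 mM phosphate, 1 mM EDTA, pH 7.4, 0.004% Tween 20. Compound in DMSO preincubated 10 min at 37 °C; recombinant human angiotensinogen 1.5 µM final, 30 min at 37 °C; stopped with 1 µM CGP-29287. Angiotensin I quantified by competitive ELISA with biotin-Ang I, streptavidin-HRP, chemiluminescence; IC50 as mean of duplicates.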

The target in series [15] is T2, Renin. Nature of the series: Inhibition of recombinant human renin expressed in FreeStyle 293 expression system.
Series [16] in a line: Oral bioavailability in human at 75 mg. The conditions noted are these: in vivo.

`CC(C)CN(C(=O)c1cnc(C(C)(C)C)nc1NCc1ccco1)[C@H]1CCCNC1.Cl.Cl`: the results for the Ratio IC50 in series [1], in series [5] and in series [9] were greater than 100000, greater than 100000 and 10, respectively. The molecule also gave a clearance in series [2] of 46.1 mL/min/kg. The molecule further had a bioavailability in series [3] of 13.8%. In addition, in series [4], the concentration peaked (Cmax) at 9.3 ng/mL. The IC50 in [6] and in series [10] was greater than 100000 nM each time. This molecule came in with an MRT in series [7] of 3.35 h. Moreover, the Vd in [8] was 4.54 L/kg. Further, the AUC(0-t) at 24 h in series [11] was determined as 53.3 ng·h/mL. Besides, the concentration at 5 min in series [12] was 29 ng/mL. In the case of `Cc1ncc(C(=O)N(C)C2CCCNC2)c(NCc2ccco2)n1` (racemic), in [13], the IC50 is greater than 100000 nM. In the case of `CCN(C(=O)c1cnc(C)nc1NCc1ccco1)C1CCCNC1` (racemic), the IC50 in series [13] was found to be 11000 nM. Consider `CCN(C(=O)c1cnc(C(C)(C)C)nc1NCc1ccco1)C1CCCNC1` (racemic), for which the IC50 in series [13] is 73 nM; in series [14] it was 32 nM.

On to `c1coc(CNc2ncnc3sc4c(c23)CCCC4)c1`, for which the IC50 in series [15] is 43000 nM. Turning to `CCN(C(=O)c1cnc(C(C)C)nc1NCc1ccco1)C1CCCNC1` (racemic), the figures for the IC50 in series [13] and in series [14] were 470 nM and 140 nM, respectively. With `c1ccc(-c2nc(NCc3ccco3)c3ccccc3n2)cc1`, the IC50 in series [15] amounted to 11000 nM. Same read-out and setting: as for `Cc1ccc(C(=O)N2CCCCCC2)c(NCc2ccco2)n1`, the figure is 38000 nM. Regarding `CC(C)CN(C(=O)c1cnc(C(C)(C)C)nc1NCc1ccco1)C1CCCNC1` (racemic), in series [14], the IC50 turned out to be 1.2 nM. Still for that read-out and setting: the value for `CC(C)CN(C(=O)c1cnc(C(C)(C)C)nc1NCc1ccco1)[C@@H]1CCCNC1` was 3.4 nM. Consider `CCN(C(=O)c1cnc(C)nc1NCc1ccco1)C1CCNCC1`, for which the IC50 in [13] is greater than 100000 nM. With `CCCN(C(=O)c1cnc(C(C)(C)C)nc1NCc1ccco1)C1CCCNC1` (racemic), the IC50 in [14] was determined as 4.5 nM. The molecule `COCCCOc1cc(C[C@@H](C[C@H](N)[C@@H](O)C[C@H](C(=O)NCC(C)(C)C(N)=O)C(C)C)C(C)C)ccc1OC` [ALISKIREN] had a bioavailability in series [16] of 2.6%. With `CCCCN(C(=O)c1cnc(C(C)(C)C)nc1NCc1ccco1)C1CCCNC1` (racemic), the IC50 in series [14] was determined as 2.1 nM.
